Compound activity: PubChem BioAssay, several laboratories
Only some compounds are listed: those with a hit (about 3.6% of all), similar ones and a draw of the others.
Yeast growth inh: yeast BB579 growth reduction in restrictive medium. S. cerevisiae BB579 growth, OD615, 48 h. inhibition, % at 10 µM. hit rate 0.51% among 140,000. AID 804;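 active = inhibition above a set limit, 3 SD over the mean compound inhibition, cut at about 44% in these data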
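Test system: Saccharomyces cerevisiae DeaD strain BB579, replicative lifespan model yeast | Buffer or medium: Restrictive CSMM-D medium | Doses: One dose, 10 µM compound with 0.25% DMSO | Incubation: 48 h exposure, 30 °C | Detection: Culture absorbance at 615 nm | Control set: Amphotericin B at 10 µg/mL as positive control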
Yeast lifespan up: yeast lifespan extension; S. cerevisiae growth with nicotinamide, OD615; deaD strain in restrictive glucose medium; inhibition of the nicotinamide effect, % at 10 µM; hit rate 0.68% among 130,000;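 active = inhibition above a set limit, placed 3 SD over the median of all compounds, cut at about 26% in these data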;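 also: 0% = nicotinamide-treated wells and 100% = cells grown without nicotinamide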
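assay system = DeaD-strain S. cerevisiae | buffer or medium = restrictive glucose medium | reagent = 1.5 mM nicotinamide | compound = 10 µM single point, 0.25% DMSO | incubation = 48 h compound exposure at 30 °C, humidified | signal = OD615 measurement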
RAM network inh: blocks the yeast RAM network. S. cerevisiae dse1pr::URA3 reporter, 5-FOA growth OD615, 2 d; analog-sensitive cbk1-as2 kinase mutant strain. inhibition, % at 50 µM. hit rate 1.8% among 190,000;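 active = inhibition above a set limit, 3 SD over mean compound inhibition, cut at about 8.4% in these data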;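 also: 0% = DMSO-only wells with no growth and 100% = 10 µM 1-NA-PP1 full growth; inhibition rescues growth on 5-FOA so higher OD means more RAM inhibition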
Phagocytosis inh: macrophage phagocytosis inhibition; J774A.1 macrophage IgG-bead phagocytosis, imaging; inhibition, % at 5 µM; hit rate 0.07% among 110,000; AID 1029;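 active = inhibition above the mean of the plate negative controls plus 5 SD, cut at about 13% in these data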;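 also: phagocytic index as fraction of beads internalized from green versus red external bead signal; plate controls were DMSO negative control for no effect and cytochalasin-D positive control for full effect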
Measles CPE: protection of cells from measles virus; Measles virus-infected cells, CPE protection, absorbance; hit rate 1.5% among 140,000; protection (pct of control), % at 4 µM; in the data active = protection mostly above about 24%, no sharp cut-off; inactive = mostly below about 26%
The depositor's hits bear a star; . = no result given.

SMILES | Yeast growth inh | Yeast lifespan up | RAM network inh | Phagocytosis inh | Measles CPE
CCOc1ccccc1/C=c1\sc2ncnn2c1=O | -43 | 49* | 1 | . | 21
COc1cc(NC(=O)c2cccc(Cl)c2)c(OC)cc1NC(=O)CN1CCOCC1 | -47 | -20 | 1 | 0 | 73*
O=C(c1ccc(Cl)cc1)c1cnc(-c2ccccc2)s1 | -22 | -14 | 2 | . | 17
Cc1ccc(C(=O)COC(=O)CCc2nc3ccccc3[nH]c2=O)cc1C | -40 | -20 | 3 | . | 17
O=C(NCc1ccc(Cl)cc1)C(=O)N/N=C/c1ccc(Br)cc1 | . | . | 1 | . | .
Cc1ccc(C(=O)/C=C/c2ccc(-c3ccc(C)cc3)o2)cc1 | -16 | 28* | 7 | -5 | 14
Oc1ccc2oc3c(c2c1/C=N/n1cnnc1)CCCC3 | -43 | -3 | 0 | 0 | 5
O=C(CCSCc1ccc(Cl)cc1)NCc1cccnc1 | . | . | -1 | . | .
CCn1c(-c2csc3c2CCC(C)C3)n[nH]c1=S (stereo not given) | -10 | 1 | -1 | -13 | 23
Cc1ccc(CNC(=O)COC(=O)c2ccc(Cl)c(N)c2)cc1 | -55 | -2 | 2 | -2 | 31
COc1cccc(OC)c1C(=O)Nc1nc2ccc([N+](=O)[O-])cc2s1 | . | . | 4 | . | .
O=c1c2c(nc3n1CCCCC3)-c1ccccc1CC21CCCCC1 | -38 | . | 9.9* | . | 12
Cc1cc(C)c(S(=O)(=O)N2CCCOC2CNC(=O)C(=O)NCc2cccs2)c(C)c1 (stereo not given) | -49 | 6 | 0 | 5 | 5
CCCC(=O)Oc1ccc(N(C(=O)CCC)S(=O)(=O)c2cccc([N+](=O)[O-])c2)cc1 | -46 | 16 | 4 | -12 | 9
Cn1nnnc1SCC(=O)Nc1ccccc1C(N)=O | . | . | 3 | . | .
CCOC(=O)c1ccc(NC(=S)N(CCCN2CCCC(C)C2)Cc2ccco2)cc1 (stereo not given) | -10 | 7 | -1 | 7 | 8
O=C(COc1ccccc1)Nc1nc2ccccc2[nH]1 | -5 | -10 | 3 | -4 | 4
O=C(NNC(=O)c1cccs1)c1ccc([N+](=O)[O-])cc1 | . | . | 2 | . | .
O=C(CCCCl)NC1=NN(c2ccccc2)C(=O)C1 | -27 | 7 | 0 | . | 15
O/N=C\c1ccc(-c2ccccc2)o1 | -12 | -4 | 3 | -3 | 31*
COc1ccc(C2=NOC(C(=O)Nc3ccc(C)cc3)C2)cc1OC (stereo not given) | -27 | -28 | 9.2* | -1 | 4
O=C(Cn1nnc2ccccc2c1=O)Nc1cccc(S(=O)(=O)N2CCOCC2)c1 | . | . | 2 | . | .
CC(C)(C)OC(=O)NCCc1nnc(SCc2ccc(Cl)cc2Cl)o1 | -17 | -5 | 0 | . | 14
CC(=O)N1CCc2cc(S(=O)(=O)NCCN3CCC(C)CC3)ccc21 | -73 | -7 | -1 | 0 | 38*
Cc1sc2ncn(CC(=O)N3CCCCC3)c(=O)c2c1C | . | . | 0 | . | .
SMILES | Yeast growth inh | Yeast lifespan up | RAM network inh | Phagocytosis inh | Measles CPE
COc1ccc(CCn2c(-c3ccc(C(C)(C)C)cc3)n[nH]c2=S)cc1OC | . | . | 8.7* | . | .
COc1cc(/C(C)=N/NC(=O)c2ccc(CSc3nncn3C)cc2)cc(OC)c1OC | . | . | 3 | . | .
COc1ccc(/C=N/NC(=O)c2nn(-c3ccccc3)c(=O)c3c(N)scc23)cc1 | -22 | -21 | 7 | 1 | 51*
C=CCOc1ccc(C=Nc2ccc(C)c(Cl)c2)c(O)c1 | -23 | -2 | 1 | -7 | 6
CCCCCOC(=O)CSc1nc2c(c(=O)[nH]c(=O)n2C)n1CCc1ccccc1 | -27 | 92* | 3 | -6 | 5
O=C(CN1C(=O)c2ccccc2C1=O)Nc1sc2c(c1C(=O)NCc1ccco1)CCCC2 | -3 | -14 | 4 | . | 62*
CCn1c(SCC(=O)Nc2nc(C)c(C(=O)OC)s2)nnc1C(C)C | 7 | -10 | 2 | -1 | 4
Cc1[nH]c2ccc(-c3n[nH]c(=S)n3-c3ccc(Br)cc3)cc2c1C | . | . | 10* | . | .
Cc1cccc(N2C(=O)CN(Cc3sccc3C)C2=S)c1 | 9 | -6 | 1 | . | 1
Brc1ccccc1-c1nnc(CSc2nncn2-c2ccccc2)o1 | -78 | -2 | 2 | 1 | 8
COc1cccc(N=c2oc3c(C)ncc(CO)c3cc2C(=O)Nc2ccccc2OC)c1 | -42 | -9 | 2 | . | 13
CN(C)Cc1c(O)c(Cl)cc2c3c(c(=O)oc12)CCCC3 | -13 | 30* | -2 | 0 | 14
CCOC(=O)CC1=NN(c2ccccc2)C(=O)/C1=C\c1ccc(OC)cc1OC | -27 | 51* | 6 | -12 | 7
COc1ccc(OC)c(-c2c3cc(O)c(=O)cc-3oc3cc(O)c(O)cc23)c1 | 63* | 0 | 7 | -6 | 11
Cc1cccc(-c2nnc(N)s2)c1 | -31 | -26 | 1 | 0 | 36*
Cc1ccc(NC(=O)c2ccccc2NS(=O)(=O)c2ccc(F)cc2)cc1S(=O)(=O)N1CCCCC1 | -37 | 7 | 8.9* | -5 | 2
Nc1ccc(-c2nc3ccc(C(=O)O)cc3s2)cc1 | -12 | -3 | 9.1* | -7 | 16
CC(=O)NC1C(OCc2ccccc2)OC2COC(C)(C)OC2C1O (stereo not given) | . | . | 2 | . | .
O=C(NC1CCCCC1)C(c1cccs1)N(C(=O)c1ccccn1)c1ccccc1 (stereo not given) | -51 | 3 | 9.5* | -9 | 13
O=C(CSc1nnc(CN2CCOCC2)n1-c1ccc(Cl)cc1)Nc1cc(Cl)ccc1O | -45 | 6 | 11* | -2 | 7
CCn1c(SC)nc2c(c1=O)SC(C)C2 (stereo not given) | -21 | 13 | 0 | 1 | 46*
O=C(NC12CC3CC(CC(C3)C1)C2)c1ccc(=O)oc1 | -47 | -3 | 8.7* | 1 | 23
O=C(Cn1ncc2ccccc21)N1CCc2ccccc21 | -24 | -3 | -1 | 0 | 45*
CC1CCN(S(=O)(=O)c2ccc(NC(=O)Cc3cccs3)cc2)CC1 | -42 | -12 | 9.1* | -1 | 18
C=CCOc1cccc(C(=O)N2CCCC(CNS(=O)(=O)c3cccs3)C2)c1 (stereo not given) | . | . | 1 | . | .
SMILES | Yeast growth inh | Yeast lifespan up | RAM network inh | Phagocytosis inh | Measles CPE
Cn1cc(/C=C(\C#N)C(=O)Nc2ncc(Cc3cccc(Cl)c3)s2)c2ccccc21 | -24 | 4 | 6 | -6 | 4
COc1ccc(CCNC(=O)Cc2cc(OC)c(OC)cc2Br)cc1OC | . | . | 2 | . | .
Cc1cc(=O)[nH]c(SCC(=O)N2CCCc3ccccc32)n1 | -2 | . | 1 | . | 16
Cc1cc(N2C(=O)C3CC=CCC3C2=O)cc(C)c1Br (stereo not given) | -34 | -7 | 1 | . | 4
O=C(OCCN=C1NS(=O)(=O)c2ccccc21)c1ccco1 | . | . | 1 | . | .
COC(=O)C1C(c2ccccc2)C(C(=O)OCc2ccco2)C1c1ccccc1 (stereo not given) | -47 | . | 8.5* | . | 13
CNC(=S)NC1CC2CCCC(C1)N2Cc1ccco1 (stereo not given) | -37 | 68* | 0 | 1 | 27
Clc1cccc(NCc2nnc(SCc3ccc(Cl)cc3Cl)o2)c1 | -18 | . | 8.4* | . | 9
